What was measured:
[1] = target: Disintegrin and metalloproteinase domain-containing protein 17 (Homo sapiens, UniProt P78536); assay: Inhibition of TACE assessed as inhibition of pro-TNFalpha peptide cleavage
[2] = target: Matrix metalloproteinase-14 (Homo sapiens) (UniProt P50281); assay: Inhibition of MMP14
[3] = AUC in rat at 10 mg/kg, po; format: ADME, organism-based; design: dose 10 mg/kg, route oral; conditions: plasma
[4] = target: Collagenase 3 (Homo sapiens) (UniProt P45452); assay: Inhibition of MMP13
[5] = Oral bioavailability in rat at 10 mg/kg; format: ADME, organism-based; conditions: in vivo
In short: (§1)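 Rats were dosed separately at 3 mg/kg iv and 10 mg/kg po. Reported parameters were AUC (µM h), T1/2 (h), Cl (L/h/kg) and Vss (L/kg) after iv dosing, and AUC, Cmax (µM), Tmax (h) and F% after oral dosing.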

[6] = target: Matrix metalloproteinase-9 (Homo sapiens) (UniProt P14780); assay: Inhibition of MMP9
Rattus norvegicus [7] = assay: Clearance in rat at 3 mg/kg, iv; format: ADME, organism-based; design: dose 3 mg/kg, route intravenous; conditions: in vivo; in short: as §1
Rattus norvegicus [8] = assay: AUC in rat at 3 mg/kg, iv; format: ADME, organism-based, Plasma; design: dose 3 mg/kg, route intravenous; conditions: in vivo
[9] = Cmax in rat at 10 mg/kg, po; format: ADME, organism-based; design: dose 10 mg/kg, route oral; conditions: in vivo; in short: as §1
[10] = target: T1, Interstitial collagenase (Homo sapiens) (UniProt P03956); assay: Inhibition of MMP1
T1 sequence (whole entry): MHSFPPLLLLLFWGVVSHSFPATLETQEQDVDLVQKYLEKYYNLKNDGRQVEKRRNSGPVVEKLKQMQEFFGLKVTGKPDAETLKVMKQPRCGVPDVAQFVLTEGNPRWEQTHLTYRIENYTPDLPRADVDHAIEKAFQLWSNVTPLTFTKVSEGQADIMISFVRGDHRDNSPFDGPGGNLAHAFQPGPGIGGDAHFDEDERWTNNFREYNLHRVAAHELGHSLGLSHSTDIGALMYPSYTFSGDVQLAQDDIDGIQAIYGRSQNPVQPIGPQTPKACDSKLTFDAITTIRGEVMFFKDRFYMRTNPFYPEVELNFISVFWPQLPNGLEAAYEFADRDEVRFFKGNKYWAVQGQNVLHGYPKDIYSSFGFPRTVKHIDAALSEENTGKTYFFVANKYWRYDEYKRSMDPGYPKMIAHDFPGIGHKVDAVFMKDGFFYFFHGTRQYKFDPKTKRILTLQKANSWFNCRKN

Rattus norvegicus [11] = assay: Half life in rat at 3 mg/kg, iv; format: ADME, organism-based; design: dose 3 mg/kg, route intravenous; conditions: in vivo; in short: as §1
Rattus norvegicus [12] = assay: Volume of distribution at steady state in rat at 3 mg/kg, iv; format: ADME, organism-based; design: dose 3 mg/kg, route intravenous; conditions: in vivo; in short: as §1
[13] = target: T2, Disintegrin and metalloproteinase domain-containing protein 10 (Homo sapiens) (UniProt O14672); assay: Inhibition of ADAM10
T2 sequence (whole entry): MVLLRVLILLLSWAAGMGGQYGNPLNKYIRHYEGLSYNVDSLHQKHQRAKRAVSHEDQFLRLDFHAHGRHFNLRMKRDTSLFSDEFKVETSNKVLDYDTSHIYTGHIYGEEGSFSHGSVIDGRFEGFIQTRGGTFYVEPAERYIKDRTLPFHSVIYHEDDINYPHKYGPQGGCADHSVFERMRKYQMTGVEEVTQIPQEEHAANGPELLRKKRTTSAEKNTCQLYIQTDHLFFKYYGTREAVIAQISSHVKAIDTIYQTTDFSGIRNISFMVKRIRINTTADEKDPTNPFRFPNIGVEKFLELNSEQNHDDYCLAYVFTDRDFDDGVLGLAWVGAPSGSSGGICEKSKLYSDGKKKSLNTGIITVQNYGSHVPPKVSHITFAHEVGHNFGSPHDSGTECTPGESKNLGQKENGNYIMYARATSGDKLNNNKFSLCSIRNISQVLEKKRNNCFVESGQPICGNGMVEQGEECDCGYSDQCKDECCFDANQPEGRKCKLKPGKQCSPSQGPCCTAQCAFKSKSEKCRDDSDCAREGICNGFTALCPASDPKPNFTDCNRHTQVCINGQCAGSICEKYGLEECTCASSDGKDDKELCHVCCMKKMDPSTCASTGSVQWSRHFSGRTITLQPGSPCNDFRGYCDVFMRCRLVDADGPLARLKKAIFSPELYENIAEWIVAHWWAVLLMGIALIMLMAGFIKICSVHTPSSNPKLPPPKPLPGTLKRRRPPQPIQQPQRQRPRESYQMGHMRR

[14] = target: Stromelysin-1 (Homo sapiens) (UniProt P08254); assay: Inhibition of MMP3
[15] = target: 72 kDa type IV collagenase (Homo sapiens) (UniProt P08253); assay: Inhibition of MMP2
[16] = target: T3, Matrilysin (Homo sapiens) (UniProt P09237); assay: Inhibition of MMP7
T3 sequence (whole entry): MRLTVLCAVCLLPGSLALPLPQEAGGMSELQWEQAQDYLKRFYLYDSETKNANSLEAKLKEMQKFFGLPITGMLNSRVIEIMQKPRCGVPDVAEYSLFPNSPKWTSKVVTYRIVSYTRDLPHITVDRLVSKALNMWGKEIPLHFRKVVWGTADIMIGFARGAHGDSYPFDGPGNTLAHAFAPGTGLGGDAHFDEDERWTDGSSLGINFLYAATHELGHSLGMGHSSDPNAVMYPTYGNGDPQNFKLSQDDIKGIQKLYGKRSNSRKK

[17] = Tmax in rat at 10 mg/kg, po; format: ADME, organism-based; design: dose 10 mg/kg, route oral; conditions: in vivo; in short: as §1

Sequence of Matrix metalloproteinase-9 (Homo sapiens) (P14780 whole entry): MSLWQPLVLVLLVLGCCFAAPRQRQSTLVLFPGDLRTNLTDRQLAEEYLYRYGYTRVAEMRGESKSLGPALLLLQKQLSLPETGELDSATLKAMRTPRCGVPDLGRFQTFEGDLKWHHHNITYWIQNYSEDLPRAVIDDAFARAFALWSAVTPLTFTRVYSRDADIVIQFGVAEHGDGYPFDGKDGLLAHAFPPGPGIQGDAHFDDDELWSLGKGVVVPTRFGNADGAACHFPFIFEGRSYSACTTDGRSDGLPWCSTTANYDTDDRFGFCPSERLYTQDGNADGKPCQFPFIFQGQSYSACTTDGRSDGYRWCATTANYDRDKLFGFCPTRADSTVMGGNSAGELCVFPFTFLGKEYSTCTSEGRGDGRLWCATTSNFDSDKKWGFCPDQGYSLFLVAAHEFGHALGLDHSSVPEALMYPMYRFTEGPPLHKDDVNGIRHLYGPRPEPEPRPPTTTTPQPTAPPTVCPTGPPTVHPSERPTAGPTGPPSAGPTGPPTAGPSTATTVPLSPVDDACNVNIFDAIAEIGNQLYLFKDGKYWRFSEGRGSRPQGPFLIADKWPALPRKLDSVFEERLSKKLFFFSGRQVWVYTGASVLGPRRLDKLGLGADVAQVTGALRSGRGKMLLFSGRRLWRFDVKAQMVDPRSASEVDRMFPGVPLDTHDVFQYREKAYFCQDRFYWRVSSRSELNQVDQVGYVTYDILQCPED
Sequence of Stromelysin-1 (Homo sapiens) (P08254 100-477 limits assumed): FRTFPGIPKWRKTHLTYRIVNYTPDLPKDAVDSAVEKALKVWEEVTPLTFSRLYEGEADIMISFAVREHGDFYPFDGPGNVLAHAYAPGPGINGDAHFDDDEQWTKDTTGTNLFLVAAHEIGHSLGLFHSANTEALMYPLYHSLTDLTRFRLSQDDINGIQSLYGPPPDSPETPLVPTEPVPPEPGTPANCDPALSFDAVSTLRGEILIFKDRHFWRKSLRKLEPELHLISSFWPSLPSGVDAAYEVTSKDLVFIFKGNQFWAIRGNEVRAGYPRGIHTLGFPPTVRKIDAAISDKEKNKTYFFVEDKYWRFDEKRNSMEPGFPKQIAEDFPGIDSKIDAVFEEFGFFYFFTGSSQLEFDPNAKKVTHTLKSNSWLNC
Sequence of Disintegrin and metalloproteinase domain-containing protein 17 (P78536 whole entry, the tested form may be a part): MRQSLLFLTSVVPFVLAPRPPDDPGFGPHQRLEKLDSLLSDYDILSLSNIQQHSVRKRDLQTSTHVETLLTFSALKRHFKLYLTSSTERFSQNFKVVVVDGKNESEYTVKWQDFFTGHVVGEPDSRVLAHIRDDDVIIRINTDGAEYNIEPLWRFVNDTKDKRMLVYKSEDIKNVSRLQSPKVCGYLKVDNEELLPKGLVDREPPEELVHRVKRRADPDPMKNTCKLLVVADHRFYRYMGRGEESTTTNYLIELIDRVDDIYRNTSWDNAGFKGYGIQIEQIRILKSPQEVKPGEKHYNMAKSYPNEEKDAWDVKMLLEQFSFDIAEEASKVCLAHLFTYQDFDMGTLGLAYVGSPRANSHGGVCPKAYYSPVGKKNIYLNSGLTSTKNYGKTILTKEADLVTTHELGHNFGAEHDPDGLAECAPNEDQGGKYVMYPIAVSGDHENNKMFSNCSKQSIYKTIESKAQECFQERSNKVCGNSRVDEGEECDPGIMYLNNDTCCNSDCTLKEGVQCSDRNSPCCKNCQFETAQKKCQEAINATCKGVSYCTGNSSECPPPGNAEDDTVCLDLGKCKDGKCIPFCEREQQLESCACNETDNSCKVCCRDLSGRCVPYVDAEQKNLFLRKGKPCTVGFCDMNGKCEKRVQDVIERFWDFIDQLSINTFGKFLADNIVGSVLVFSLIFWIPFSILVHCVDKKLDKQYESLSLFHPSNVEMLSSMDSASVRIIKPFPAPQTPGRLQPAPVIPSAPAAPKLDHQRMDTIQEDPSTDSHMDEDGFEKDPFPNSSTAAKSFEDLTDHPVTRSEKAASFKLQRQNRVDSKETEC
Sequence of 72 kDa type IV collagenase (Homo sapiens) (P08253 110-660 limits assumed): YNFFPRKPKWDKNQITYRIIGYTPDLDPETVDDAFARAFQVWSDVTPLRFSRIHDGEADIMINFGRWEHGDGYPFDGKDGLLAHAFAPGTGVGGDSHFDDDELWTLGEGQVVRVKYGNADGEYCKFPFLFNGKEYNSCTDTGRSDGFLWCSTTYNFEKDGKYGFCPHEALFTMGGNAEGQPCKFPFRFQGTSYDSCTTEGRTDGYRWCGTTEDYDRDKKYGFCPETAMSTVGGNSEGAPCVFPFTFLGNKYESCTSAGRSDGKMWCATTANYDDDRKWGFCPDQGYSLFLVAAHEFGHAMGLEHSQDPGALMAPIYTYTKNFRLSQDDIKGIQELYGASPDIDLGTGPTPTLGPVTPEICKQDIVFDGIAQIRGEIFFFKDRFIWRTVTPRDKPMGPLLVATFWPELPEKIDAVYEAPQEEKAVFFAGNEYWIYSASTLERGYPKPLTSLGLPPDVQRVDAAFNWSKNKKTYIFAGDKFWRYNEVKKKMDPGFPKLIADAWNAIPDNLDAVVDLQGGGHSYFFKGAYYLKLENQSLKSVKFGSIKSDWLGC

COc1ccc2c(c1)C(=O)N(C[C@@]1(c3ccc(-c4ccnc(N)c4)cc3)NC(=O)NC1=O)C2
Ki [1]: 1.4 nM

COc1ccc2c(c1)C(=O)N(C[C@@]1(c3ccc(-c4ccc(C(N)=O)cc4)cc3)NC(=O)NC1=O)C2
Ki [1]: 3 nM

O=C1NC(=O)[C@](CN2Cc3ccc(F)cc3C2=O)(c2ccc(-c3ccc(C(F)(F)F)cc3)cc2)N1
Ki [1]: 18 nM

COc1ccc2c(c1)C(=O)N(C[C@@]1(c3ccc(-c4cc(-c5ccccc5)no4)cc3)NC(=O)NC1=O)C2
Ki [1]: 28 nM

COc1ccc2c(c1)C(=O)N(C[C@@]1(c3ccc(-c4cccc(-c5csc(C)n5)c4)cc3)NC(=O)NC1=O)C2
Ki [1]: 31 nM

COc1ccc2c(c1)C(=O)N(C[C@@]1(c3ccc(C4(C)NC(=O)NC4=O)cc3)NC(=O)NC1=O)C2 (stereo partly drawn)
Ki [1]: 2.6 nM

O=C1NC(=O)[C@](CN2Cc3ccc(F)cc3C2=O)(c2ccc(-c3ccc(F)cc3F)cc2)N1
Ki [1]: 2 nM

COc1ccc2c(c1)C(=O)N(C[C@@]1(c3ccc(Oc4ccc5cnccc5c4)cc3)NC(=O)NC1=O)C2
Ki [1]: 8 nM

COc1ccc2c(c1)C(=O)N(C[C@@]1(c3ccc(-c4cnn(C)c4)cc3)NC(=O)NC1=O)C2
INH [2]: 19 nM | AUC [3]: 22.2 µM·h | INH [4]: 202 nM | bioavailability [5]: 18% | INH [6]: 122 nM | CL (Rattus norvegicus [7]): 55 mL/min/kg | AUC (Rattus norvegicus [8]): 36.2 µM·h | Cmax [9]: 4.45 µM | INH [10]: 718 nM | t1/2 (Rattus norvegicus [11]): 4.4 h | Vdss (Rattus norvegicus [12]): 0.3 L/kg | INH [13]: 187 nM | INH [14]: 430 nM | INH [15]: 24 nM | INH [16]: > 40 µM | Tmax [17]: 2 h

O=C1NC(=O)[C@](CN2Cc3ccc(F)cc3C2=O)(c2ccc(-c3c[nH]c(=O)c(Cl)c3)cc2)N1
Ki [1]: 0.1 nM

COc1ccc2c(c1)C(=O)N(C[C@@]1(c3ccc(-c4nccs4)cc3)NC(=O)NC1=O)C2
Ki [1]: 0.6 nM

COc1ccc2c(c1)C(=O)N(C[C@@]1(c3ccc(Oc4ccncc4)cc3)NC(=O)NC1=O)C2
Ki [1]: 7 nM

COc1ccc2c(c1)C(=O)N(C[C@@]1(c3ccc(-c4cccnc4)cc3)NC(=O)NC1=O)C2
INH [2]: 25 nM | AUC [3]: 9.1 µM·h | INH [4]: 155 nM | bioavailability [5]: 14.1% | INH [6]: 124 nM | CL (Rattus norvegicus [7]): 103 mL/min/kg | AUC (Rattus norvegicus [8]): 19 µM·h | Cmax [9]: 2.96 µM | INH [10]: 655 nM | t1/2 (Rattus norvegicus [11]): 4.3 h | Vdss (Rattus norvegicus [12]): 0.3 L/kg | INH [13]: 216 nM | INH [14]: 3.61 nM | INH [16]: 17.4 µM | Tmax [17]: 0.58 h

O=C1NC(=O)[C@](CN2Cc3ccc(F)cc3C2=O)(c2ccc(-c3ccc(=O)[nH]c3)cc2)N1
Ki [1]: 0.2 nM

COc1ccc2c(c1)C(=O)N(C[C@@]1(c3ccc(-c4ccnc(C)c4)cc3)NC(=O)NC1=O)C2
INH [2]: 36 nM | AUC [3]: 13 µM·h | INH [4]: 194 nM | bioavailability [5]: 19% | INH [6]: 212 nM | CL (Rattus norvegicus [7]): 91.7 mL/min/kg | AUC (Rattus norvegicus [8]): 21 µM·h | Cmax [9]: 3.3 µM | Ki [1]: 0.5 nM | INH [10]: 1740 nM | t1/2 (Rattus norvegicus [11]): 4.4 h | Vdss (Rattus norvegicus [12]): 0.3 L/kg | INH [13]: 253 nM | INH [14]: 434 nM | INH [15]: 86 nM | INH [16]: 30 µM | Tmax [17]: 1.7 h

COc1ccc2c(c1)C(=O)N(C[C@@]1(c3ccc(-c4cncnc4)cc3)NC(=O)NC1=O)C2
Ki [1]: 0.9 nM

COc1ccc2c(c1)C(=O)N(C[C@@]1(c3ccc(-c4ccncc4)cc3)NC(=O)NC1=O)C2
Ki [1]: 0.6 nM

COC(=O)c1ccc(-c2ccc([C@]3(CN4Cc5ccc(OC)cc5C4=O)NC(=O)NC3=O)cc2)cc1
Ki [1]: 9 nM
